Published values from different studies.
Lines come from different studies, so protocols differ.

The EC50 of `C=CC(=O)NC1CCN(c2ncc3ncnc(Nc4ccc(Oc5ccc6c(c5)ncn6C)c(C)c4)c3n2)CC1` is reported as 0.964 µM (ABC-1; cell growth or viability).
The GI50 of `O=C(NO)c1ccc(CNc2nc3cccc(-c4ccc5c(c4)OCO5)n3n2)cc1` is reported as 0.58 µM (NCI-H226; cell growth or viability, SRB).
For `O=C(O)c1ccccc1Nc1cccc(C(F)(F)F)c1`, the GI50 was > 40 µM (NCI-H226; cell growth or viability, CCK-8; 72 h).
For `O=C(O)c1ccc2c(c1)nc(Nc1cccc(Cl)c1)c1ccncc12`, the IC50 was 5.8 µM (NCI-H226; cell growth or viability, crystal violet; 48 h).
`C=C(F)C(=O)N1CCN(c2nc(OC[C@@H]3CCCN3C)nc3c2CCN(c2cccc4cccc(Cl)c24)C3)C[C@@H]1CC#N` has an IC50 of > 1 µM (SNU1; cell growth or viability, ATP luminescence; 3D culture).
The GI50 of `C=CC(=O)c1cccnc1Nc1cc(C(F)(F)F)ccc1OC` is reported as 16.2 µM (NCI-H226; cell growth or viability, CCK-8; 72 h).
The IC50 of `CC(C)c1ccccc1[C@@H]1CCCN1C1CC2(CCN(c3ccc(C(=O)NS(=O)(=O)c4ccc(NC[C@H]5CC[C@](C)(O)CC5)c([N+](=O)[O-])c4)c(Oc4cnc5[nH]ccc5c4)c3)CC2)C1` is reported as 4.45 µM (SU-DHL-8; cell growth or viability, ATP luminescence; 48 h).
The IC50 of `CN(C)C(=O)c1cc2cnc(Nc3ccc(N4CCNCC4)cn3)nc2n1C1CCCC1` is reported as 0.83 µM (human Neutrophil; superoxide release, inhibitor).
`C=CC(=O)c1cccnc1Nc1cccc(C(F)(F)F)c1` gave a GI50 of 29.1 µM (NCI-H226; cell growth or viability, CCK-8; 72 h).
